Activity calls are given as the source filed them. The rule behind the calls is not given here.
Columns and labels:
MC-38 = assay: Antitumor activity against mouse MC38 tumor model administered as monotherapy; assay type: functional
[1] = Drug metabolism in mouse hepatocytes assessed as hydrolysis; assay type: ADME, cell-based, Hepatocyte
Canis familiaris [2] = assay: Oral bioavailability in beagle dog assessed as (R)-3-(5-fluoro-1H-indol-3-yl)pyrrolidine-2,5-dione at 3 mg/kg; assay type: ADME, organism-based, Canis lupus familiaris; conditions: in vivo
Hepatocyte [3] = assay: Induction of CYP2B6 mRNA expression in human hepatocytes at <100 uM; assay type: ADME, cell-based
Rattus norvegicus [4] = assay: Cmax in Wistar-Han rat assessed as (R)-3-(5-fluoro-1H-indol-3-yl)pyrrolidine-2,5-dione at 3 mg/kg, po; assay type: ADME, organism-based; design: dose 3 mg/kg, route oral; conditions: in vivo
Cytochrome P450 1A2 = target: T1, Cytochrome P450 1A2 (Homo sapiens, UniProt P05177); assay: Time/NADPH-dependent inhibition of CYP1A2 (unknown origin); assay type: ADME
T1 sequence (P05177 whole entry): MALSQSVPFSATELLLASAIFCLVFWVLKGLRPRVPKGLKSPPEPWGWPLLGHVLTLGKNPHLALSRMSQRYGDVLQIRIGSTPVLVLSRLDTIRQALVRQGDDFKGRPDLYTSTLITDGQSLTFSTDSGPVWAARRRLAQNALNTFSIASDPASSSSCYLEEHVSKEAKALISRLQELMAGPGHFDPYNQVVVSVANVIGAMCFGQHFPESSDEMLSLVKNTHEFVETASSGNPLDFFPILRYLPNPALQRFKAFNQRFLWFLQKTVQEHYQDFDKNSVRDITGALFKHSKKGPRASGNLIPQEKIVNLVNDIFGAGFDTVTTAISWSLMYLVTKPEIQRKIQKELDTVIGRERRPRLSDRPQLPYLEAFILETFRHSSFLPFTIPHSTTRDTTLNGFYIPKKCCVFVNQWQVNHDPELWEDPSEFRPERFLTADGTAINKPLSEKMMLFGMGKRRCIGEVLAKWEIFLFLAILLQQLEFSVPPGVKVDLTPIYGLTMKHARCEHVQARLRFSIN

Mus musculus [5] = assay: Half life in CD-1 mouse assessed as (R)-3-(5-fluoro-1H-indol-3-yl)pyrrolidine-2,5-dione at 3 mg/kg, po; assay type: ADME, organism-based; conditions: in vivo
[6] = Drug excretion in rat urine assessed as (R)-3-(5-fluoro-1H-indol-3-yl)pyrrolidine-2,5-dione; assay type: ADME; conditions: in vivo
Procedure, shortened: (§1)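 Racemate dosed to rats (urine and bile collected) and to dogs (urine collected). The percentage of the dose excreted as unchanged (R)-enantiomer was measured.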

Cytochrome P450 2C19 = Cytochrome P450 2C19 (Homo sapiens, UniProt P33261); assay: Inhibition of CYP2C19 (unknown origin); assay type: ADME
Sequence of Cytochrome P450 2C19 (P33261 whole entry): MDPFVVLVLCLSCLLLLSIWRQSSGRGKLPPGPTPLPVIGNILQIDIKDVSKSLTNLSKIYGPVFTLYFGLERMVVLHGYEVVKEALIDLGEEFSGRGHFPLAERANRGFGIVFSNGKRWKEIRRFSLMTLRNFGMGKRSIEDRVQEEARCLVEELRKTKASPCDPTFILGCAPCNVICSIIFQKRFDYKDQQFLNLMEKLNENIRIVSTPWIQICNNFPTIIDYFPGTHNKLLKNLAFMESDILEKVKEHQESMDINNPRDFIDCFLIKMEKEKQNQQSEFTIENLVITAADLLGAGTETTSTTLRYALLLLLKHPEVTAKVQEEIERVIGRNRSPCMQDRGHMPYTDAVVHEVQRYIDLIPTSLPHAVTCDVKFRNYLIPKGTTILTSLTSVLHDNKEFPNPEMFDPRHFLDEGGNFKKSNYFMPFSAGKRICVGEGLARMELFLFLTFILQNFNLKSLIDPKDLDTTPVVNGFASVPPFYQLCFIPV

Cytochrome P450 3A4 [7] = target: T2, Cytochrome P450 3A4 (Homo sapiens, UniProt P08684); assay: Inhibition of CYP3A4 (unknown origin); assay type: ADME
T2 sequence (P08684 whole entry): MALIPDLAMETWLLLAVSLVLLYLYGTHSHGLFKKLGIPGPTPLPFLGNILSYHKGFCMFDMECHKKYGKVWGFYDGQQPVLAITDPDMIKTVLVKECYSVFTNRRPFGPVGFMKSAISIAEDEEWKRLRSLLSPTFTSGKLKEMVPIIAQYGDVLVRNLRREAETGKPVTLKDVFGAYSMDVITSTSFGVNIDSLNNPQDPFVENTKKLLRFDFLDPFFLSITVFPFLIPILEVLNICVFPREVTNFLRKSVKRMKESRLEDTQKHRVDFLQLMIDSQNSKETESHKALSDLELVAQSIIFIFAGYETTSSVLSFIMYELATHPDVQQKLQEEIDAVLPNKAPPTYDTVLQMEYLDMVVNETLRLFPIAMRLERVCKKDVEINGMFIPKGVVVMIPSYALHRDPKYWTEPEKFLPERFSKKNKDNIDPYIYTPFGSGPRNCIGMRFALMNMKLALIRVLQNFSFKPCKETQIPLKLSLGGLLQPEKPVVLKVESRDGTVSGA

[8] = Drug metabolism in dog hepatocytes assessed as hydrolysis; assay type: ADME, cell-based, Canis lupus familiaris, Hepatocyte
Cytochrome P450 3A4 [9] = target: T2, Cytochrome P450 3A4; assay: Time-dependent inhibition of CYP3A4 (unknown origin); assay type: ADME
Hepatocyte [10] = assay: Induction of CYP1A2 mRNA expression in human hepatocytes at <100 uM; assay type: ADME, cell-based
[11] = Total brain to plasma partition coefficient, Kp in po dosed rat assessed as (R)-3-(5-fluoro-1H-indol-3-yl)pyrrolidine-2,5-dione; assay type: ADME, organism-based
Procedure, shortened: (§2)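 Racemate dosed orally to rats; active enantiomer measured in brain, CSF and plasma; total brain/plasma ratio and unbound brain/unbound plasma ratio calculated.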

Cytochrome P450 3A4 [12] = target: T2, Cytochrome P450 3A4; assay: Time/NADPH-dependent inhibition of CYP3A4 (unknown origin); assay type: ADME
Mus musculus [13] = assay: AUC (infinity) in CD-1 mouse assessed as (R)-3-(5-fluoro-1H-indol-3-yl)pyrrolidine-2,5-dione at 1 mg/kg, iv by LC-MS/MS method; assay type: ADME, organism-based; design: dose 1 mg/kg, route intravenous, time infinity; conditions: in vivo
Procedure, shortened: (§3)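 Racemate given as a single 1 mg/kg IV dose to male CD-1 mice, Wistar-Han rats or beagle dogs (n=3 per species). Plasma levels of the (R)-enantiomer measured by chiral LC-MS/MS. Mean AUCinf, CLp, Vss and t1/2 reported.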

Mus musculus [14] = assay: Oral bioavailability in CD-1 mouse assessed as (R)-3-(5-fluoro-1H-indol-3-yl)pyrrolidine-2,5-dione at 3 mg/kg; assay type: ADME, organism-based; conditions: in vivo
Canis familiaris [15] = assay: Cmax in beagle dog assessed as (R)-3-(5-fluoro-1H-indol-3-yl)pyrrolidine-2,5-dione at 3 mg/kg, po; assay type: ADME, organism-based, Canis lupus familiaris; design: dose 3 mg/kg, route oral; conditions: in vivo
[16] = Intrinsic apparent clearance in mouse hepatocytes assessed per million cells; assay type: ADME, cell-based, Hepatocyte
Rattus norvegicus [17] = assay: AUC (infinity) in Wistar-Han rat assessed as (R)-3-(5-fluoro-1H-indol-3-yl)pyrrolidine-2,5-dione at 1 mg/kg, iv by LC-MS/MS method; assay type: ADME, organism-based; design: dose 1 mg/kg, time infinity, route intravenous; conditions: in vivo; procedure, shortened: as §3
Renca = assay: Antitumor activity against mouse Renca tumor model administered as monotherapy; assay type: functional
Cytochrome P450 2C9 = Cytochrome P450 2C9 (Homo sapiens, UniProt P11712); assay: Time/NADPH-dependent inhibition of CYP2C9 (unknown origin); assay type: ADME
Sequence of Cytochrome P450 2C9 (P11712 whole entry): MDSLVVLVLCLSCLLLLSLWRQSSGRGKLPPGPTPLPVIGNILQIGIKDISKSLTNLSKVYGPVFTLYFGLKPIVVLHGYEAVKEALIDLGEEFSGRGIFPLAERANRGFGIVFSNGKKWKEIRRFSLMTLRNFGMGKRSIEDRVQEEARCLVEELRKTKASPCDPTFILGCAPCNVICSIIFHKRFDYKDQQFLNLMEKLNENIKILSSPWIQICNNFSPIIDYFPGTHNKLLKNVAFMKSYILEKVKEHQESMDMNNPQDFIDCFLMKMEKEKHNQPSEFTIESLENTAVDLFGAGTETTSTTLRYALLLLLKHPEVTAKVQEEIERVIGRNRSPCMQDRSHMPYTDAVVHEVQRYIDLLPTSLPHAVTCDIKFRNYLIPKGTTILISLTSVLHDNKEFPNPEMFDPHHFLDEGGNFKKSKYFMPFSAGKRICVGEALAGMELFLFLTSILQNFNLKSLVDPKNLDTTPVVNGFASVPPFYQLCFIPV

Hepatocyte [18] = assay: Induction of CYP3A4 mRNA expression in human hepatocytes at <100 uM; assay type: ADME, cell-based
Rattus norvegicus [19] = assay: Half life in Wistar-Han rat assessed as (R)-3-(5-fluoro-1H-indol-3-yl)pyrrolidine-2,5-dione at 3 mg/kg, po; assay type: ADME, organism-based; conditions: in vivo
[20] = Drug excretion in rat bile assessed as (R)-3-(5-fluoro-1H-indol-3-yl)pyrrolidine-2,5-dione; assay type: ADME; conditions: in vivo; procedure, shortened: as §1
[21] = Ratio of unbound drug level in brain to plasma in po dosed rat assessed as (R)-3-(5-fluoro-1H-indol-3-yl)pyrrolidine-2,5-dione; assay type: ADME, organism-based; procedure, shortened: as §2
[22] = target: Tryptophan 2,3-dioxygenase (Homo sapiens, UniProt P48775); assay: Inhibition of human TDO2 using tryptophan as substrate after 22 mins by LC-MS/MS method
Sequence of Tryptophan 2,3-dioxygenase (P48775 whole entry): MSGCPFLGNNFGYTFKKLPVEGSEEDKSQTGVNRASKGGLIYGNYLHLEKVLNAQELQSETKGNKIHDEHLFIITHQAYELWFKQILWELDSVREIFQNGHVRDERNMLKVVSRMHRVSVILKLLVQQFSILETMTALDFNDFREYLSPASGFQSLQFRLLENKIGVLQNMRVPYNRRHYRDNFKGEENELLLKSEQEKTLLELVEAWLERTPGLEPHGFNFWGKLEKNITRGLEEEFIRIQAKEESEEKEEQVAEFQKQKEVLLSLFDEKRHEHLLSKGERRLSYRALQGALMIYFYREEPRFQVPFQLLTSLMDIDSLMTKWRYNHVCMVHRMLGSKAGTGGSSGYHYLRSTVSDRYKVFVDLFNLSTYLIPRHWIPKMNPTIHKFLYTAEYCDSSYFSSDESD

[23] = Intrinsic apparent clearance in dog hepatocytes assessed per million cells; assay type: ADME, cell-based, Canis lupus familiaris, Hepatocyte
Canis familiaris [24] = assay: Tmax in beagle dog assessed as (R)-3-(5-fluoro-1H-indol-3-yl)pyrrolidine-2,5-dione at 3 mg/kg, po; assay type: ADME, organism-based, Canis lupus familiaris; conditions: in vivo
[25] = Drug metabolism in mouse hepatocytes assessed as oxidation; assay type: ADME, cell-based, Hepatocyte
Cytochrome P450 2D6 = Cytochrome P450 2D6 (Homo sapiens, UniProt P10635); assay: Inhibition of CYP2D6 (unknown origin); assay type: ADME
Sequence of Cytochrome P450 2D6 (P10635 whole entry): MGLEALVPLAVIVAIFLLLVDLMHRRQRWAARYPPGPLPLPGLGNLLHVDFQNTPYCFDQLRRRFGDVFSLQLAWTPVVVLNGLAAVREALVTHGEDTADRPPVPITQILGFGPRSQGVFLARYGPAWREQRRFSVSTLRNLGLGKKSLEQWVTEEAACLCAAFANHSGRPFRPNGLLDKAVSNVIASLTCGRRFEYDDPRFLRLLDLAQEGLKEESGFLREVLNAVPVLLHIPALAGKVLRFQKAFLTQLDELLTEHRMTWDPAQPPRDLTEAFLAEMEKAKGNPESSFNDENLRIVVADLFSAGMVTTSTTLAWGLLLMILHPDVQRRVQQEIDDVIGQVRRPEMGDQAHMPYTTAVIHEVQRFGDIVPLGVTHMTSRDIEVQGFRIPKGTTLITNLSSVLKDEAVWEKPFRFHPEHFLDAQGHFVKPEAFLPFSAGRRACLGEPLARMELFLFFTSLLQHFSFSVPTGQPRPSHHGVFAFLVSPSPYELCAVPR

Mus musculus [26] = assay: Tmax in CD-1 mouse assessed as (R)-3-(5-fluoro-1H-indol-3-yl)pyrrolidine-2,5-dione at 3 mg/kg, po; assay type: ADME, organism-based; conditions: in vivo
Mus musculus [27] = assay: AUC (infinity) in CD-1 mouse assessed as (R)-3-(5-fluoro-1H-indol-3-yl)pyrrolidine-2,5-dione at 3 mg/kg, po; assay type: ADME, organism-based; design: dose 3 mg/kg, route oral, time infinity; conditions: in vivo
[28] = Inhibition of human p-gp transfected in MDCK cells assessed as decrease in digoxin transport; assay type: cell-based
Rattus norvegicus [29] = assay: Oral bioavailability in Wistar-Han rat assessed as (R)-3-(5-fluoro-1H-indol-3-yl)pyrrolidine-2,5-dione at 3 mg/kg; assay type: ADME, organism-based; conditions: in vivo
Rattus norvegicus [30] = assay: Half life in Wistar-Han rat assessed as (R)-3-(5-fluoro-1H-indol-3-yl)pyrrolidine-2,5-dione at 1 mg/kg, iv by LC-MS/MS method; assay type: ADME, organism-based; conditions: in vivo; procedure, shortened: as §3
Mus musculus [31] = assay: Volume of distribution at steady state in CD-1 mouse assessed as (R)-3-(5-fluoro-1H-indol-3-yl)pyrrolidine-2,5-dione at 1 mg/kg, iv by LC-MS/MS method; assay type: ADME, organism-based; conditions: in vivo
Canis familiaris [32] = assay: Half life in beagle dog assessed as (R)-3-(5-fluoro-1H-indol-3-yl)pyrrolidine-2,5-dione at 1 mg/kg, iv by LC-MS/MS method; assay type: ADME, organism-based, Canis lupus familiaris; conditions: in vivo

Drug metabolism [1]: Metabolite_Detected
F (Canis familiaris [2]): 18.6%
Activity (Hepatocyte [3]): Not Active
Cmax (Rattus norvegicus [4]): 985 ng/mL
inhibition (INH) (Cytochrome P450 1A2): Not Active
t1/2 (Mus musculus [5]): 2.48 h
Drug excretion [6]: < 1 %ID
IC50 (Cytochrome P450 2C19): 78 µM
IC50 (Cytochrome P450 3A4 [7]): > 100 µM
Drug metabolism [8]: Metabolite_Detected
TDI (Cytochrome P450 3A4 [9]): Not Active
Activity (Hepatocyte [10]): Not Active
Kp [11]: 0.51
inhibition (INH) (Cytochrome P450 3A4 [12]): Not Active
AUC (Mus musculus [13]): 1160 ng·h/mL
F (Mus musculus [14]): 59.3%
Cmax (Canis familiaris [15]): 219 ng/mL
CLH(app) [16]: 2.4 µL/min
AUC (Rattus norvegicus [17]): 2520 ng·h/mL
inhibition (INH) (Cytochrome P450 2C9): Not Active
Activity (Hepatocyte [18]): Not Active
t1/2 (Rattus norvegicus [19]): 2.42 h
Drug excretion [20]: < 1 %ID
K(p,uu,brain) [21]: 0.2
IC50 [22]: 140 µM
CLH(app) [23]: 10.3 µL/min
Tmax (Canis familiaris [24]): 0.25 h
Drug metabolism [25]: Metabolite_Detected
IC50 (Cytochrome P450 2D6): > 100 µM
Tmax (Mus musculus [26]): 0.58 h
AUC (Mus musculus [27]): 2170 ng·h/mL
IC50 [28]: > 300 µM
F (Rattus norvegicus [29]): 94%
t1/2 (Rattus norvegicus [30]): 2.22 h
Vdss (Mus musculus [31]): 0.787 L/kg
t1/2 (Canis familiaris [32]): 0.802 h
Compound: O=C1CC(c2c[nH]c3ccc(F)cc23)C(=O)N1 (stereo not drawn) [PF-06840003]
Activity (MC-38): Active
Activity (Renca): Active
